PubChem BioAssay
Calls of active or inactive are those of the source.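 The calls were made as follows, unless noted: active = NADPH fluorescence slope more negative than the mean of all samples by about 3 SD, 99.7% confidence; inactive = the rest.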

Experiments:
[1] = inhibitors of TNFa-induced NFkB p65 translocation, primary screen, imaging, HUVEC, MLSMR starter and 10KST1 sets (AID 438;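 active = inhibition above 20% together with a positive visual image hit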;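 also: compound added about 3h40 before a 20 min TNFalpha stimulation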;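 as to inhibition: signal is the nuclear over cytoplasmic p65 intensity ratio per well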); conditions: HUVEC TNFa-induced p65 nuclear translocation; cell count: measured here: nuclei count (cytotoxicity indicator), at 2.08 µM; inhibition: at 2 µM, stronger effect = higher value, 0% TNFa-plus-vehicle, 100% no-TNFa wells
[2] = inhibitors of E-selectin induction by TNFa, primary screen, imaging, HUVEC, immunofluorescence, MLSMR starter and 10KST1 sets (AID 487;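 active = visually confirmed hit in the image check and inhibition above 20%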;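 as to inhibition: signal is fraction of cell area covered by stained E-selectin grains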;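 as to nuclei count: 100% = median nuclei count of all wells on the same plate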); conditions: HUVEC TNFalpha-induced E-selectin immunofluorescence imaging, at 2 µM; inhibition: stronger effect = higher value; nuclei count: measured here: cell number, toxicity
[3] = DUSP6 inhibitors restoring Erk phosphorylation by chemical complementation, primary imaging in DUSP6-transfected HeLa (AID 609;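 active = compounds giving at least 50% inhibition in the cell-based MKP-3 phosphatase rescue imaging test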;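 as to inhibition: phospho-Erk level distribution per well compared with pooled transfected vehicle control wells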); conditions: HeLa MKP-3 transfected, phospho-Erk imaging KS statistic, at 10 µM, cells stimulated with TPA for 15 min
[4] = biological target: Dual specificity protein phosphatase 6 (Homo sapiens) (UniProt Q16828); assay: as above; conditions: HeLa MKP-3 transfected, phospho-Erk imaging KS statistic; at 10 µM; stronger effect = higher value; cells stimulated with TPA for 15 min
[5] = biological target: Voltage-gated potassium channel subunit beta-2 (Rattus norvegicus) (UniProt P62483); assay: KvBeta enzyme negative modulators, primary screen, biochemical, NADPH fluorescence (AID 622;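 active = fluorescence slope higher than the sample average by over 3 SD, cut at about -0.22 in these data, passing the limit was not always enough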;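 also: slope of raw intensity against log time taken from 70 to 1610 s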); conditions: recombinant KvBeta, 4-cyanobenzaldehyde reduction, at 10 µM, stronger effect = higher value
[6] = biological target: Voltage-gated potassium channel subunit beta-2 (Rattus norvegicus) (UniProt P62483); assay: KvBeta positive modulators, primary screen, biochemical, NADPH fluorescence (AID 623); conditions: Recombinant KvBeta, NADPH fluorescence decrease slope, 10 min; at 10 µM; stronger effect = lower value;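 also: fluorescence intensity change per second fitted from 20 to 320 s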
[7] = biological target: Muscarinic acetylcholine receptor M4 (Homo sapiens) (UniProt P08173); assay: compounds altering M4/GIRK thallium flux, either direction, primary screen, M4 allosteric agonist project, cell-based, HEK293 M4/GIRK, BTC-AM (AID 625;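 active = fluorescence slope after compound addition differing from the mean of all tested samples at 99.7% confidence, mostly higher but some lower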;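 also: thallium influx through GIRK channels coupled to M4 in HEK293 cells with BTC-AM dye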); conditions: at 10 µM, actives lie on both sides
In short: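 Material: M4/GIRK1/GIRK2 stable HEK293 cell line. Medium: pH 7.3 thallium assay buffer. Dosing: single compound concentration, 10 µM final. Schedule: 1 h dye loading, 2 min kinetic read. Measured by: kinetic fluorescence with BTC-AM dye. Read-out: post-addition slope, 15–24 s, of baseline-normalized fluorescence. Benchmarks: carbachol and DMSO controls.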

[8] = inhibitors of larval lipid processing in zebrafish, primary screen, whole organism, PED6 fluorescence, gall bladder and intestine (AID 686;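 active = a full or partial loss of lipid-probe fluorescence in the fish gall bladder, intestine or both, judged by eye; inactive = no fluorescence loss, or compound toxic to the fish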;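 also: larvae 5 to 7 days old with five fish per well; signal comes from phospholipase A2 cleavage of quenched PED6 carried via bile; overnight exposure to compound and PED6 before scoring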); conditions: Zebrafish larvae PED6 lipid processing, fluorescence scoring; screened at 20 µM (by protocol)
In short: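 System: live zebrafish larvae aged 5-7 days, whole organism; measure: graded gall bladder and intestinal fluorescence inhibition per well; incubation: overnight exposure; reagent: ingested quenched lipid PED6 at 100 nM; signal: By-eye fluorescence microscopy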

[9] = inhibitors of Chlamydomonas gravitaxis, primary screen, whole organism, Chlamydomonas reinhardtii, WT vs cilia-less mutant, absorbance, 96-well (AID 463189;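 active = inhibition at or above 50% relative to wild type and mutant plate controls; inactive = inhibition below 50%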;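 also: 0% = wild type cc124 cells in DMSO and 100% = ciliumless bld1 mutant cells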); conditions: OD600 absorbance, 2 days, at 10 µM, stronger effect = higher value
[10] = measured here: cell density z-score
[11] = measured here: nuclear c-Myc green intensity z-score
[12] = measured here: nuclear pErk red intensity z-score, stronger effect = higher value

Chain of Muscarinic acetylcholine receptor M4 (Homo sapiens) (P08173 whole entry, looked up): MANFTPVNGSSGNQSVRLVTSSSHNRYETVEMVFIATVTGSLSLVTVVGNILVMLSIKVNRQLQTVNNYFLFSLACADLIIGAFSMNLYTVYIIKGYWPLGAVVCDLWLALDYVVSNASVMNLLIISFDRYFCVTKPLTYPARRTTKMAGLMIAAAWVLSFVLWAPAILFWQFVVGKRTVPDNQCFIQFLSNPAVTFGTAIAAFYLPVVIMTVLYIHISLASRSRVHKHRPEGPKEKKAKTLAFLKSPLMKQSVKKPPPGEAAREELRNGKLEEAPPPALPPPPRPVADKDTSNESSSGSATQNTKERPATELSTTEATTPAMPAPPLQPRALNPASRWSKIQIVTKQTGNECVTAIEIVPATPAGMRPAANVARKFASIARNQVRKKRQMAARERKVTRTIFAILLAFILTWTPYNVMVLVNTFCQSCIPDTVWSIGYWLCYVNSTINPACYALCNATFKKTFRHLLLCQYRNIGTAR
Chain of Voltage-gated potassium channel subunit beta-2 (Rattus norvegicus) (P62483 whole entry, looked up): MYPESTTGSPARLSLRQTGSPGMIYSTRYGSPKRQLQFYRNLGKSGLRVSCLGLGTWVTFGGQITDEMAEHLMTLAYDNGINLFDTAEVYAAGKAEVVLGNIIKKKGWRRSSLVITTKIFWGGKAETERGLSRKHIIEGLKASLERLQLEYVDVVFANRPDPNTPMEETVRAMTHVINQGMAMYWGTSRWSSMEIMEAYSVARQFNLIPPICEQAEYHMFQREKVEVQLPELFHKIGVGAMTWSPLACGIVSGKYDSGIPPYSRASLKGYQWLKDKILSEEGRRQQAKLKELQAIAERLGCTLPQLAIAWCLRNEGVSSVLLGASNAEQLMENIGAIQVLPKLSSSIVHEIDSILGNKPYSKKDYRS
Chain of Dual specificity protein phosphatase 6 (Homo sapiens) (Q16828 whole entry, looked up): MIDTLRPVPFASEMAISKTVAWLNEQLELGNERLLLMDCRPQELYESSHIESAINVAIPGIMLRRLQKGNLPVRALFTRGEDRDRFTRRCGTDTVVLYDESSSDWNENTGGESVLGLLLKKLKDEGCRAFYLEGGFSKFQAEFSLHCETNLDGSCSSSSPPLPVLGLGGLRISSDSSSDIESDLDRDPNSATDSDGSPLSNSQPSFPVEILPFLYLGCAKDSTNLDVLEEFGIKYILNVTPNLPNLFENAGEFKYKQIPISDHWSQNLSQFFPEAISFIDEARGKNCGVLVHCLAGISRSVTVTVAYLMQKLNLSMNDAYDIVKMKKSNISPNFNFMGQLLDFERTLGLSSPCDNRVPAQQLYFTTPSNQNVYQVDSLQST

SMILES | cell count [1] | inhibition [1] | inhibition [2] | nuclei count [2] [%] | z-score [3, 10] | z-score [3, 11] | z-score [3, 12] | inhibition [4] | fluorescence slope [5] | NADPH fluorescence slope [6] | fluorescence slope [7] | outcome [8] | inhibition [9]
CCC(=O)Nc1nc2ccccc2n1CCN(C)C | 551 | 4.1% (inactive) | -371% (inactive) | 131 | 0.711 | 0.524 | -0.675 | -1.98% (inactive) | -0.436 (inactive) | -1.7e-05 (inactive) | 0.00568 (inactive) | inactive | -5.07% (inactive)
CC1(C)Cc2ccccc2-c2c1c(=O)n(-c1ccccc1)c1nnnn21 | 624 | 8.6% (inactive) | -45% (inactive) | 92.5 | 0.648 | -0.29 | -0.398 | 4.72% (inactive) | -0.51 (inactive) | -1.7e-05 (inactive) | 0.00444 (inactive) | inactive | 13.9% (inactive)
COCCCNc1nc2c(c(=O)[nH]c(=O)n2C)n1CC(O)COc1ccccc1 (centres undefined) | 379 | 6.8% (inactive) | -63.3% (inactive) | 128 | -0.311 | -0.833 | 1.79 | -0.608% (inactive) | -0.444 (inactive) | -7.9e-05 (inactive) | 0.00457 (inactive) | inactive | 23.4% (inactive)
NC(=O)/C(=N\O)c1ccccc1 | 575 | 5.9% (inactive) | -43.3% (inactive) | 113 | -0.256 | -0.324 | 0.104 | -4.7% (inactive) | -0.461 (inactive) | -5.1e-05 (inactive) | 0.00531 (inactive) | inactive | -12.8% (inactive)
C(=N\n1cnnc1)/c1cccc(Oc2ccccc2)c1 | 569 | -5.8% (inactive) | -140% (inactive) | 111 | -0.768 | 1.37 | 1.58 | -6.06% (inactive) | -0.515 (inactive) | -5.4e-05 (inactive) | 0.00705 (inactive) | inactive | 78.1% (active)
COC(=O)c1ccc(C2/C(=C(\O)c3ccc(OC)c(C)c3)C(=O)C(=O)N2c2cc(C)on2)cc1 (centres undefined) | 664 | -16.1% (inactive) | -48.1% (inactive) | 165 | -1.19 | 0.297 | 0.0353 | -1.12% (inactive) | -0.444 (inactive) | -3.1e-05 (inactive) | 0.00525 (inactive) | inactive | 16.4% (inactive)
O=C(Nc1ccccn1)c1ccc(=O)[nH]n1 | 634 | 4.2% (inactive) | -92.2% (inactive) | 134 | 0.857 | -1.57 | -0.248 | 6.51% (inactive) | -0.475 (inactive) | -0.0002 (inactive) | 0.00627 (inactive) | inactive | 20.6% (inactive)
CCOC(=O)c1[nH]c2ccc(OC)cc2c1NC(=O)CCN1CCCC(C)C1 (centres undefined) | 521 | -0.1% (inactive) | 9.9% (inactive) | 100 | -0.422 | -0.411 | -1.15 | 11.4% (inactive) | -0.351 (inactive) | -1.8e-05 (inactive) | 0.00513 (inactive) | inactive | 28.8% (inactive)
CCOC(=O)c1c(C)n(C)c2ccc(O)c(CN3CCCCC3)c12 | 616 | 9.7% (inactive) | -7.7% (inactive) | 92.8 | -0.792 | 0.194 | -0.0734 | -15.1% (inactive) | -0.442 (inactive) | -3.9e-05 (inactive) | 0.00334 (inactive) | inactive | 22.8% (inactive)
COc1ccc(C2=CC(c3ccc(C)cc3)n3nnnc3N2)cc1 (centres undefined) | 524 | -9.2% (inactive) | 29.9% (inactive) | 186 | -0.166 | -0.102 | 0.752 | -9.91% (inactive) | -0.294 (inactive) | -4.1e-05 (inactive) | 0.00566 (inactive) | inactive | -5.34% (inactive)
c1ccc2c(c1)[nH]c1c(N3CCSCC3)ncnc12 | 567 | -4.6% (inactive) | -117% (inactive) | 193 | 0.216 | -0.97 | -0.889 | -4.59% (inactive) | -0.358 (inactive) | -3.7e-06 (inactive) | 0.00494 (inactive) | inactive | 14.6% (inactive)
CCN1CCc2c(C#N)c(NCc3ccccc3)nc(N(CC)CC)c2C1 | 554 | -13.9% (inactive) | -108% (inactive) | 141 | 0.401 | -1.69 | 0.375 | 3.49% (inactive) | -0.439 (inactive) | -0.000126 (inactive) | 0.00477 (inactive) | inactive | 119% (active)
CCc1[nH]c(=O)c(C#N)c2c1CSC(C)(C)C2 | 678 | -9.4% (inactive) | -211% (inactive) | 166 | 0.402 | 0.0532 | -0.896 | -6.06% (inactive) | -0.471 (inactive) | -6.8e-05 (inactive) | 0.00604 (inactive) | inactive | 11.4% (inactive)
